Shown is part of a subset that was picked to be rich in hits.
Insulin prom act: TRM-6 insulin promoter activation; TRM-6 cells (human fetal islet line), insulin promoter eGFP reporter, imaging; plate-scaled: unstimulated 0, stimulated control 100; activation, % at 2 µM; 130,000 compounds, 0.81% hits; AID 1296;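 active = activation at 2 µM above a set limit, confirmed on inspection of the cell images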;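 also: share of cells whose green reporter signal exceeds an intensity cutoff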
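Test system: TRM-6 insulin promoter–eGFP reporter cells / Quantity: 1,000 cells per well / Reagent: tamoxifen inducer, 0.75 µM, in seeding medium / Compound dosing: 2 µM final, single concentration / Schedule: overnight tamoxifen, then two-day compound incubation at 37 °C / Measured by: automated fluorescence imaging of paraformaldehyde-fixed, Hoechst-counterstained cells, green channel / Read-out: percent activation from GFP-positive cell fraction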
Starred values were filed as active, the others as inactive; [ ] = dose if it differs, or a comment.

SMILES	Insulin prom act
CCc1nnc(NC(=O)CSc2nnc(Cc3ccccc3)n2-c2ccccc2)s1	-82
O=C(Nc1cccc([N+](=O)[O-])c1)c1ccc2c(c1)OCCO2	-5
Cc1ccc2nc(-c3ccccc3)nc(SC(C)C(=O)NCc3cccs3)c2c1 (stereo unspecified)	-7
C/C(CC(=O)NCc1ccco1)=N\NC(=O)COc1ccc(C)cc1	-3
CCc1nnc(NC(=O)CCC(=O)N2CCN(C3c4ccccc4-c4ccccc43)CC2)s1	7
Cc1ccc(NC(=O)CSCC(=O)Nc2ccc(N3CCOCC3)c(Cl)c2)cc1	0
O=C(CNC(=O)c1ccc(Cl)cc1)NCC(F)(F)F	-5
CS(=O)(=O)c1ccc(C(=O)N2CCN(Cc3ccccc3)CC2)cc1	0
CC(=O)Oc1ccc2oc(=O)c3c(c2c1)CCCN3C(=O)CN1CCOCC1	-7
CCn1nnnc1SCC(=O)NC1CCCC1	-3
O=C1CCSc2ccc(Cl)cc2N1Cc1ccc(Cl)cc1	4
O=[N+]([O-])c1ccc2cn(-c3ccccc3)nc2c1	7
COC(=O)c1ccccc1N1C(=O)C2C(C1=O)[C@H]1C=C[C@@H]2C1 (stereo partly specified)	-75
CC(=O)Nc1ccc(C(=O)Nc2ccc(S(=O)(=O)NCC3CCCO3)cc2)cc1 (stereo unspecified)	-6
O=C1N/C(=N\c2ccccn2)SC1Cc1ccc(Cl)cc1 (stereo unspecified)	450*
COc1ccc(C(=O)c2ccc(CC#N)s2)cc1	0
Cc1nn(CC(=O)Nc2cccc(S(N)(=O)=O)c2)c(C)c1[N+](=O)[O-]	-7
CCN(CC)c1ccc2cc(-c3nc(-c4ccc(OC)cc4)cs3)c(=O)oc2c1	223*[fluoresces]
COc1ccc(N(C(=O)c2ccco2)S(=O)(=O)c2cc(OC)ccc2OC)cc1	0
CC(=O)Nc1ccc(S(=O)(=O)N(Cc2ccccc2)C(C)C)cc1	3
c1ccc(-c2cc(-c3ccccc3)n3ncnc3n2)cc1	-69
COc1ccc(N2C(=O)N(Cc3ccccc3F)c3ccccc3S2(=O)=O)cc1	136
CCCN1C(=O)CC(c2ccco2)Sc2ccccc21 (stereo unspecified)	3
COc1cc(C2C3CN(C)CC=C3C(C#N)=C(N)C2(C#N)C#N)ccc1OC(C)C (stereo unspecified)	257*
CCOC(=O)c1ccc(NC(=S)N2CCSC2c2ccc(Br)cc2)cc1 (stereo unspecified)	-3
SMILES	Insulin prom act
COc1ccc(NC(=O)c2cncc(Br)c2)cc1S(N)(=O)=O	-7
O=C(CN1CCCC1)N1c2ccccc2Sc2ccccc21	110
CC(=O)c1sc(NC(=O)COc2ccc(Cl)cc2Cl)nc1C	290*
Cn1c(C(=O)OC(C(=O)NCc2ccco2)c2ccncc2)cc2sccc21 (stereo unspecified)	633*
Cc1cccc(NC(=O)CN2C(=O)N/C(=C/c3ccc(C)o3)C2=O)c1	10
COc1ccc2ccccc2c1C(=O)/C=C\c1ccoc1	-79
COc1ccc(NC(=O)c2nc3nccc(C)n3n2)cn1	-4
COc1ccc(C2OC(=O)CC2C(=O)NCc2ccccc2Cl)cc1OC (stereo unspecified)	-8
COc1cc(/C=N/NC(=O)c2cccc([N+](=O)[O-])c2)ccc1OCc1ccccc1	45
CCNc1ccc(Br)cc(C(=O)/C=C/c2ccccc2Cl)c1=O	800*
Cc1cc(C(=O)CSc2nnc(-c3cccs3)o2)c(C)n1-c1ccccc1	3
COCCNC(=O)C(c1c[nH]c2ccccc12)N(C(=O)c1snc(C(N)=O)c1N)c1cccc(OC)c1 (stereo unspecified)	-8
COc1cccc(NC(=O)C2C3C=CC4(O3)C2C(=O)N(C(C)C)C4C(=O)NC2CCCCC2C)c1 (stereo unspecified)	-29
COc1ccc2cc(-c3cc(C(=O)OCC(=O)Nc4c(C)n(C)n(-c5ccccc5)c4=O)c4ccccc4n3)ccc2c1	325*
COc1ccccc1N1CCN(c2ccc([N+](=O)[O-])cc2Cl)CC1	3
Clc1cccc(N2CCN(c3nnnn3-c3ccccc3)CC2)c1	7
CCOc1cc(S(=O)(=O)n2nc(C)cc2C)ccc1F	-50
CCOC(=O)C1=C(C)Nc2ccccc2N=C1NC(=O)Cc1ccc(Cl)c(Cl)c1	190
O=C(Nc1cccc2c1CCCC2)c1cc([N+](=O)[O-])cc([N+](=O)[O-])c1	-7
COc1cc(-c2nc(CN3CCN(CC(C)C)C(=O)[C@@H]3C)c(C)o2)ccc1F	270*
CC1CN(C(=S)NC(=O)C2CCCCC2)CC(C)O1 (stereo unspecified)	3
Cn1c(SCC(=O)Nc2ccc(N3CCOCC3)c(Cl)c2)nnc1-c1ccccc1	800*
CCn1c(=NC(=O)CSC(C)=O)sc2cc(F)ccc21	79*
CC1CCCCN1C(=O)c1ccc(COc2ccc([N+](=O)[O-])cc2)o1 (stereo unspecified)	380*
CC(C)c1nnc(NC(=O)Cc2ccccc2[N+](=O)[O-])s1	0
SMILES	Insulin prom act
CCN(CC(=O)NCCc1ccccc1)S(=O)(=O)c1ccc(Br)cc1	4
Cc1ccc(S(=O)(=O)C2(C(=O)Nc3cccc(F)c3)CC2)cc1	62
COc1ccc(-c2[nH]ncc2CNCCc2ncccc2C)cc1F	-71
CCn1c(SCC(=O)NC2CCCc3ccccc32)nnc1-c1ccncc1 (stereo unspecified)	-7
CCOc1ccc(OCCN2CCCCC2)cc1	-62
COc1ccc(/C=N/NC(=O)c2ccncc2)cc1Cn1nc([N+](=O)[O-])c(Br)c1C	394*
C=C(C)c1cccc(C(C)(C)NC(=O)N(C)C2CCN(C)CC2)c1	260*
Cc1ccc(Cn2cc(SCC(N)=O)c3ccccc32)cc1	-6
Cn1c(CN2CCCC2)nc2cc(NC(=O)c3cccs3)ccc21	0
CCOc1ccc(OCCCCOc2ccccc2C(C)=O)cc1	-3
CCCn1nnc(NC(=O)c2ccc(OCC)c(Cl)c2)n1	623*
O=C(N/C(=C\c1cccc([N+](=O)[O-])c1)C(=O)N1CCOCC1)c1ccc([N+](=O)[O-])cc1	-5
COC(=O)c1c(-c2ccncc2)csc1NC(=O)c1ccoc1C	-9
COc1ccc(N2CCN(C(=O)CSc3ncnc4c3cnn4-c3ccccc3C)CC2)cc1	-83
Cc1ccc(CCNC(=O)C2CCN(c3nn4c(=O)cc(C)nc4s3)CC2)cc1	108
CCc1ccc(-c2cc(C(F)(F)F)n3nc(C(=O)Nc4cnn(Cc5ccc(C)cc5)c4)cc3n2)s1	3
Cc1ccc(/C=C/C(=O)Nc2ccc(S(=O)(=O)Nc3ncccn3)cc2)cc1	-7
COc1cc2nc(C3CCC3)n(NC(=O)c3ccco3)c(=O)c2cc1OC	142
CNc1c([N+](=O)[O-])cnn1-c1cccc(Cl)n1	-3
COC(=O)C1=C(C)NC(=S)NC1c1ccco1 (stereo unspecified)	-6
O=C(COC(=O)[C@@H]1CC(O)CN1S(=O)(=O)c1ccc2c(c1)OCCO2)Nc1ccccc1F (stereo partly specified)	8
O=C(CSCc1ccccc1)N1CCN(c2ccc(F)cc2)CC1	-4
CCOC(=O)N1CCN(C(=O)c2ccccc2NC(C)=O)CC1	4
O=C(NC12CC3CC(CC(C3)C1)C2)c1ccc(-c2ccccc2Cl)o1	219*
CCOc1ccc(-n2c(C)nnc2SCC(=O)N(CC)CC)cc1	0
COc1ccc(/C=N/NC(=O)c2ccc(Br)o2)cc1Cn1cc([N+](=O)[O-])cn1	0
COC(=O)Nc1ccccc1C(=O)N1CCC(O)(c2ccc(Cl)cc2)CC1	0
O=C1CN(C(=O)c2cc3ccccc3o2)c2ccccc2N1	3
